logIC50 and IC50 data for 21 compounds are collected here from ChEMBL document CHEMBL1144713, “New selective inhibitors of steroid 11beta-hydroxylation in the adrenal cortex. Synthesis and structure-activity relationship of potent etomidate analogues” (J Med Chem, 2008).

The structures appear in SMILES notation.

Broadly, the IC50 is the midpoint of a concentration-inhibition curve.

A short description of assay [1]: Inhibition on cortisol secretion in human NCI-H295 cells after 48 hrs. It counts as functional, cell-based. The settings on record: for IC50: Homo sapiens, NCI-H295, 48 h. Summed up:
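NCI-h295 adrenocortical cells grown in RPMI 1640 with insulin, transferrin, selenium and 5% FCS. Compounds at 10 nM–100 µM added to 1 million cells/mL for 48 h, in triplicate. Supernatant cortisol measured by RIA and expressed as percent of control, with control from six uninhibited determinations. IC50 derived from these percentages.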

Assay [2] can be described thus: (§1) Displacement of [131I]IMTO from CYP450c 11 in Wistar rat adrenal membrane. Format: cell membranes. In short, it runs like this: (§2)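 Crude membranes from whole adrenals of adult male Wistar rats, homogenized in 10 mM K2HPO4/10 mM HEPES pH 7.1 and washed; 0.06–0.1 mg original tissue per vial. Competitors at 0.1 nM–300 µM with 2 nM 131I-IMTO (carrier added) in buffer containing 150 mM NaCl, 23 °C, 20–30 min. Filtration, γ counting. Nonspecific binding with 10 µM ETO. IC50 and Hill coefficient from curve fit, mean ± SD.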

A further assay is filed under the species Rattus norvegicus. The assay is described as §1. It counts as cell membranes. In short, it runs like this: as §2

Turning to `CNC(=O)c1cncn1[C@H](C)c1ccccc1`, the logIC50 worked out at 2.21 in assay [1] and 2.33 in the assay listed under Rattus norvegicus. In addition, the results for the IC50 in assay [1] and in assay [2] were 135 nM and 215 nM, respectively.

In assay [2], `COC(=O)c1cncn1[C@@H]1CCc2ccccc21` returned a half-maximal inhibitory concentration (IC50) of 3.26 nM.

In assay [2], `CCCOC(=O)c1cncn1[C@H](C)c1ccccc1` showed an IC50 of 2.89 nM.

For `CCOC(=O)c1cncn1[C@H](C)c1ccc(I)cc1`, in assay [2], the IC50 came to 4.37 nM.

In the case of `CCOC(=O)c1cncn1[C@H](C)c1ccccc1` [ETOMIDATE], the logIC50 in assay [1] was determined as 0.66; in the assay listed under Rattus norvegicus it was 0.033. The IC50 in assay [1] is 4.57 nM; in assay [2] it was 1.08 nM.

Turning to `CC(C)OC(=O)c1cncn1[C@H](C)c1ccccc1`, the IC50 in assay [2] stood at 1.42 nM.

With `COC(=O)c1cncn1[C@H](C)c1cccnc1`, the logIC50 in assay [1] came to 1.72; in the assay filed under Rattus norvegicus, 1.32. The values for the IC50 in assay [1] and in assay [2] were 52.2 nM and 20.7 nM, respectively.

With `C[C@H](c1ccccc1)n1cncc1C(=O)OCCF`, the logIC50 in assay [1] was 1.11; in the assay filed under Rattus norvegicus it was 0.46. The figures for the IC50 in assay [1] and in assay [2] were 8.92 nM and 2.89 nM, respectively.

As to `COC(=O)c1cncn1Cc1ccccc1`, the results for the logIC50 (in assay [1]; in the assay listed under Rattus norvegicus) were 1.51 and 1.46, respectively. Moreover, the IC50 in assay [1] amounted to 32.1 nM; in assay [2] it was 28.8 nM.

On to `COC(=O)c1cncn1[C@H](C)c1ccc(I)cc1` [IODOMETOMIDATE I-123, R-], for which the logIC50 in assay [1] was 0.84; in the assay filed under Rattus norvegicus, 0.954. The results for the IC50 in assay [1] and in assay [2] were 6.95 nM and 8.98 nM, respectively.

In assay [2], `C[C@H](c1ccccc1)n1cncc1C(=O)O` returned an IC50 of 123000 nM.

Turning to `COC(=O)c1cncn1Cc1cccnc1`, in assay [2], the IC50 was 870 nM.

As to `COC(=O)c1cncn1[C@@H](C)c1ccccc1`, the logIC50 was 2.77 in assay [1] and 2.69 in the assay filed under Rattus norvegicus. Besides, the figures for the IC50 in assay [1] and in assay [2] were 593 nM and 492 nM, respectively.

Compound `COC(=O)c1cncn1[C@H](C)c1cccc(I)c1` registered an IC50 in assay [2] of 4.44 nM.

Take `CON(C)C(=O)c1cncn1[C@H](C)c1ccccc1`: the logIC50 was 1.45 in assay [1] and 1.18 in the assay listed under Rattus norvegicus. The figures for the IC50 in assay [1] and in assay [2] were 19.5 nM and 14 nM, respectively.

For the compound `COC(=O)c1cncn1[C@H](C)c1ccc(Br)cc1`, the IC50 in assay [2] was 8.95 nM.

Take `CC(=O)c1cncn1[C@H](C)c1ccccc1`: the logIC50 in assay [1] amounted to 1.96; in the assay listed under Rattus norvegicus, 1.78. The IC50 was 59 nM in assay [1] and 59.8 nM in assay [2].

In the case of `CC[C@H](c1ccccc1)n1cncc1C(=O)OC`, the IC50 in assay [2] is 6.23 nM.

For `COC(=O)c1cncn1[C@H](C)c1ccc(CO)cc1`, in assay [2], the IC50 amounted to 3.29 nM.

On to `COC(=O)c1cncn1[C@H](C)c1ccccc1`, for which the logIC50 in assay [1] was determined as 1.14; in the assay filed under Rattus norvegicus, 0.57. The IC50 in assay [1] turned out to be 13.9 nM; in assay [2], 3.69 nM.

In the case of `COC(=O)c1cncn1[C@H](C)c1ccc(C)cc1`, the IC50 in assay [2] was found to be 3.58 nM.
